The text below walks through data of ChEMBL document CHEMBL4152269, “New N-phenylpyrrolamide DNA gyrase B inhibitors: Optimization of efficacy and antibacterial activity” (Eur J Med Chem, 2018).

As usually defined, the IC50 is the concentration needed to halve the response being measured.

In brackets after ≈: the same amount, converted by molar mass. Activity calls are given as the source filed them. The rule behind the calls is not given here.

Series [1] is described as follows: Inhibition of Escherichia coli C-terminal His6-tagged topoisomerase-4 expressed in Escherichia coli BL21(DE3) preincubated for 10 mins followed by ATP addition measured after 30 mins by purine nucleoside phosphorylase enzyme coupled spectrophotometric method.
Series [2] is described as follows: Inhibition of Staphylococcus aureus topoisomerase-4 assessed as residual activity preincubated for 10 mins followed by ATP addition measured after 30 mins by purine nucleoside phosphorylase enzyme coupled spectrophotometric method.
In series [3] the test system is Staphylococcus aureus. Kind of series: Growth inhibition of Staphylococcus aureus ATCC 25923 at 50 uM after 24 hrs by broth microdilution method relative to control. Format: functional. The conditions noted are these: ATCC 25923, 24 h, read-out: GI. Background: In broth dilution the organism is exposed to a series of concentrations in liquid medium.
Series [4] concerns Enterococcus faecalis. Kind of series: Growth inhibition of Enterococcus faecalis ATCC 29212 at 50 uM after 24 hrs by broth microdilution method relative to control. Format: functional. Particulars: ATCC 29212, 24 h, read-out: GI.
The subject of series [5] is Escherichia coli. In words: Growth inhibition of Escherichia coli ATCC 25922 at 50 uM after 24 hrs by broth microdilution method relative to control. Format: functional. The conditions noted are these: ATCC 25922, 24 h, read-out: GI.
The next series deals with Pseudomonas aeruginosa. In words: Growth inhibition of Pseudomonas aeruginosa ATCC 27853 at 50 uM after 24 hrs by broth microdilution method relative to control. The format is functional. The conditions noted are these: ATCC 27853, 24 h, read-out: GI.
Series [6] concerns Escherichia coli. Kind of series: Growth inhibition of tolC deficient Escherichia coli JW5503 at 50 uM after 24 hrs by broth microdilution method relative to control. Format: functional. Particulars: JW5503, 24 h, read-out: GI.
In series [7] the test system is Escherichia coli. In words: Growth inhibition of lpxC deficient Escherichia coli JD17464 at 50 uM after 24 hrs by broth microdilution method relative to control. Format: functional. Particulars: JD17464, 24 h, read-out: GI.
The subject of series [8] is Enterococcus faecalis. Kind of series: Antibacterial activity against Enterococcus faecalis ATCC 29212 after 18 hrs by broth microdilution method. The format is functional. Particulars: ATCC 29212, 18 h.
Series [9] has as its system Staphylococcus aureus. In words: Antibacterial activity against Staphylococcus aureus ATCC 29213 after 18 hrs by broth microdilution method. Format: functional. Particulars: ATCC 29213, 18 h. In outline:
(§1)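 EUCAST/ISO 20776-1 broth microdilution using 12-step serial dilutions in cation-adjusted Mueller-Hinton II broth. About 5 × 10^4 bacteria were inoculated per well and incubated at 37 °C, shaken at 300 rpm, for 18 h. Growth was read as OD600. MIC is the lowest concentration giving background-normalized OD600 below 0.05, from 3 replicates.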

Series [10] relates to Staphylococcus aureus. Kind of series: Antibacterial activity against methicillin-resistant Staphylococcus aureus ATCC 43300 after 18 hrs by broth microdilution method. The format is functional. The conditions noted are these: ATCC 43300, 18 h.
In series [11] the test system is Escherichia coli. In words: Antibacterial activity against Escherichia coli ATCC 25922 up to 50 uM after 18 hrs by broth microdilution method. The format is functional, organism-based. The gist of the method:
(§2)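 Broth microdilution per EUCAST/ISO 20776-1:2006: 12-step serial dilutions of compound in cation-adjusted Mueller-Hinton II broth, about 5 × 10^4 bacteria per well, 37 °C with shaking at 300 rpm, OD600 read after 18 h. MIC is the lowest concentration with background-normalized OD600 below 0.05, i.e. no visible growth; 3 replicates. Top concentration 50 μM.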

The test system of series [12] is Escherichia coli. Kind of series: Antibacterial activity against Escherichia coli MG1655 up to 50 uM after 18 hrs by broth microdilution method. The conditions noted are these: K-12 substr. MG1655. Format: functional, organism-based. The gist of the method: as §2
Series [13] deals with Escherichia coli. In words: Antibacterial activity against Escherichia coli BW25113 up to 50 uM after 18 hrs by broth microdilution method. The format is functional, organism-based. The gist of the method:
as §2

The subject of series [14] is Escherichia coli. In words: Antibacterial activity against tolC deficient Escherichia coli BW25113 up to 50 uM after 18 hrs by broth microdilution method. Format: functional, organism-based. The gist of the method:
as §2

Series [15] deals with Escherichia coli. Kind of series: Antibacterial activity against acrB deficient Escherichia coli BW25113 up to 50 uM after 18 hrs by broth microdilution method. The format is functional, organism-based. In outline:
as §2

The subject of series [16] is Escherichia coli. In words: Antibacterial activity against dapF deficient Escherichia coli BW25113 up to 50 uM after 18 hrs by broth microdilution method. The format is functional, organism-based. The gist of the method: as §2
Series [17] relates to Escherichia coli. Kind of series: Antibacterial activity against mrcB deficient Escherichia coli BW25113 up to 50 uM after 18 hrs by broth microdilution method. Format: functional, organism-based. The gist of the method: as §1
Series [18] has as its system Escherichia coli. Kind of series: Antibacterial activity against surA deficient Escherichia coli BW25113 up to 50 uM after 18 hrs by broth microdilution method. The format is functional, organism-based. In outline: as §2
For series [19], the system named is Escherichia coli. In words: Antibacterial activity against Escherichia coli ATCC 25922 after 18 hrs in presence of efflux pump inhibitor PAbetaN by broth microdilution method. The format is functional. The conditions noted are these: ATCC 25922, 18 h. The gist of the method: (§3)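 Efflux pump inhibitor PAβN was added to EUCAST/ISO 20776-1 broth microdilution using 12-step serial dilutions in cation-adjusted Mueller-Hinton II broth. About 5 × 10^4 bacteria were inoculated per well and incubated at 37 °C, shaken at 300 rpm, for 18 h, then read at OD600. MIC is the lowest concentration with background-normalized OD600 below 0.05, from 3 replicates.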

Series [20] relates to Escherichia coli. Kind of series: Antibacterial activity against Escherichia coli MG1655 after 18 hrs in presence of efflux pump inhibitor PAbetaN by broth microdilution method. The format is functional. The conditions noted are these: K-12 substr. MG1655, 18 h. In outline: as §3
In series [21] the test system is Escherichia coli. Kind of series: Antibacterial activity against Escherichia coli BW25113 up to 20 uM after 18 hrs in presence of efflux pump inhibitor PAbetaN by broth microdilution method. Format: functional, organism-based.
Series [22] relates to Escherichia coli. In words: Antibacterial activity against dapF deficient Escherichia coli BW25113 up to 20 uM after 18 hrs in presence of efflux pump inhibitor PAbetaN by broth microdilution method. Format: functional, organism-based. The gist of the method: (§4)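 Same EUCAST broth microdilution in cation-adjusted Mueller-Hinton II broth, 12-step compound dilutions, about 5 × 10^4 bacteria per well, 37 °C, 300 rpm, OD600 at 18 h. Parental and mutant strains were co-treated with the efflux pump inhibitor PAβN. MIC taken as normalized OD600 below 0.05; 3 replicates.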

Series [23] relates to Escherichia coli. Kind of series: Antibacterial activity against mrcB deficient Escherichia coli BW25113 up to 20 uM after 18 hrs in presence of efflux pump inhibitor PAbetaN by broth microdilution method. Format: functional, organism-based. The gist of the method: as §4
For series [24], the system named is Escherichia coli. Kind of series: Antibacterial activity against surA deficient Escherichia coli BW25113 after 18 hrs in presence of efflux pump inhibitor PAbetaN by broth microdilution method. The format is functional. The conditions noted are these: BW25113, 18 h. In outline: as §3
For series [25], the system named is Escherichia coli. Kind of series: Antibacterial activity against Escherichia coli MG1655 harboring NOG R136C mutant up to 50 uM after 18 hrs in presence of efflux pump inhibitor PAbetaN by broth microdilution method. The format is functional, organism-based. The conditions noted are these: K-12 substr. MG1655.
Series [26] in a line: Cytotoxicity against human HepG2 cells assessed as cell proliferation at 50 uM after 72 hrs by MTS assay relative to control. The format is cell-based. The conditions noted are these: read-out: Activity. The gist of the method: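 MTS assay in HepG2 grown in Eagle's MEM with 2 mM L-glutamine, penicillin/streptomycin and 10% FBS, at 37 °C under 5% CO2. Cells seeded at 2000 per well and attached for 24 h. Compound added at 50 μM (0.5% DMSO final) for 72 h, then reagent for 3 h and A490 read. […] Triplicate wells, two repeats, Welch's t-test.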
A general note: Tetrazolium assays rely on reduction of a dye to a coloured formazan, in cell work by metabolically active cells.

A further series deals with HUVEC. In words: Cytotoxicity against HUVEC assessed as reduction in cell proliferation after 72 hrs by MTS assay. The format is cell-based. Particulars: Homo sapiens. The gist of the method: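 MTS assay in HUVEC grown in Eagle's MEM with 2 mM L-glutamine, penicillin/streptomycin and 10% FBS, at 37 °C under 5% CO2. Cells seeded at 2000 per well, attached for 24 h, then exposed to six compound concentrations (0.5% DMSO final) for 72 h. Reagent added for 3 h before reading A490. IC50 derived against DMSO-treated cells; triplicate wells, two repeats.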

Series [27] deals with Escherichia coli. Kind of series: microbe, parasite or virus in culture. Particulars: ATCC 25922, 18 h.

For `Cc1[nH]c(C(=O)Nc2ccc(C(=O)N[C@@H](C)c3n[nH]c(=O)o3)cc2OC(C)C)c(Cl)c1Cl`, the IC50 came out at 11 µM in [1], 12 µM in series [2] and 40.7 µM in the series with HUVEC. The inhibition of growth at 50 µM in the series with Staphylococcus aureus [3] is 100%; in the series with Enterococcus faecalis [4] it was 97%; in the series with Escherichia coli [5], 5%; in the series on Pseudomonas aeruginosa it was -1%; with Escherichia coli [6], 51%; in the series with Escherichia coli [7], 0%. Besides, the MIC90 against Enterococcus faecalis [8] stood at 1.56 µM (≈ 0.752 µg/mL); against Staphylococcus aureus [9], 4.17 µM (≈ 2.01 µg/mL); with Staphylococcus aureus [10], 3.13 µM (≈ 1.51 µg/mL); in the series with Escherichia coli [19], 4.6 µM; with Escherichia coli [20], 10.2 µM; in the series with Escherichia coli [24], 13.8 µM. The outcome in the series with Escherichia coli [11], with Escherichia coli [12], in the series on Escherichia coli [13], in the series with Escherichia coli [14], in the series with Escherichia coli [15] and in the series with Escherichia coli [16] was inactive. Further, the result in the series on Escherichia coli [17], in the series on Escherichia coli [18], with Escherichia coli [21], in the series on Escherichia coli [22], with Escherichia coli [23] and in the series on Escherichia coli [25] was inactive. Also, the viability at 72 h, 50 µM in [26] turned out to be 85%.
In the case of `O=C(O)c1cn(C2CC2)c2cc(N3CCNCC3)c(F)cc2c1=O` [CIPROFLOXACIN], the MIC90 against Escherichia coli [27] amounted to 0.05 µM (≈ 0.0166 µg/mL).
